High-throughput results (PubChem)
Mcl1 Noxa PPI = disrupts binding of human Mcl-1 to Noxa peptide; TR-FRET Mcl-1/Noxa peptide binding, 2 h; hit rate 1.5% among 220,000; inhibition, % at 21.7 µM;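 active = compounds that cut the protein-peptide binding signal by more than 50% relative to plate controls in a single-dose test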;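 also: His-tagged Mcl-1 with rhodamine Noxa BH3 peptide and terbium anti-His antibody; 0% = Mcl-1 plus Noxa peptide wells and 100% = peptide-only wells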
Target sequence (Q07820 whole entry, looked up): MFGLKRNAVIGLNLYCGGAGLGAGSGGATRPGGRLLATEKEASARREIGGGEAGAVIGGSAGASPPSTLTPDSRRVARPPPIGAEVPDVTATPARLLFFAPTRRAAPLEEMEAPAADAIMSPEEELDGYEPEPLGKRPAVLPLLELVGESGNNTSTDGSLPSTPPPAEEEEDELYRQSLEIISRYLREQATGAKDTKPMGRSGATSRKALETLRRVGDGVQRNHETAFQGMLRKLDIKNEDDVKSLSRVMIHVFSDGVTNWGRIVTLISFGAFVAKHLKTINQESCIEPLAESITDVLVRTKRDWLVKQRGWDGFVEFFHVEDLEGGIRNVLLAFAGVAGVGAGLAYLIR
T cell HTS = modulates CD8 T cell binding to vesicles; 2C CD8+ T cell-vesicle binding, flow cytometry; active compounds read low; response (vesicle binding), % at 7 µM; hit rate 0.068% among 330,000; AID 2052;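 active = response, share of CD8 T cells binding vesicles, and their 90th percentile fluorescence all below set limits, cut at about 80% in these data, passing the limit was not always enough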;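 also: values below 100% mean blocked vesicle binding to the CD8+ T cells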
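Assay system – 2C mouse CD8+ T cells · Also added – QL9-loaded Drosophila micro-vesicles · Timing – Cell–vesicle co-incubation 1.5 h at 37 °C, staining 20 min on ice · Signal – flow cytometry of vesicle-bound cells · Measure – percent CD8+ FL2 mean versus row control · Controls – Peptide-free naked vesicles (low) and QL9 vesicles with 0.7% DMSO vehicle (high)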
Pemphigus Ab inh = human desmoglein-3 autoantibody binding inhibition; DSG3-coupled beads, scFv-anti-DSG3-GFP binding, flow cytometry; active compounds read low; binding (percent of control), % at 10 µM; hit rate 0.48% among 310,000;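 active = binding more than 3 SD below its plate's average and above zero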;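 also: hits lower antibody fragment binding to DSG3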
MCL1 BIM primary = MCL1-BIM-BH3 interaction inhibition (human). Q07820. GST-MCL1 / FITC-Bim-BH3 fluorescence polarization. inhibition, % at 10.9 µM. hit rate 0.68% among 320,000. AID 2057;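 active = inhibition above the mean inhibition of all tested compounds plus 3 SD, set per campaign, cut at about 40% in these data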;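 also: 0% = DMSO wells and 100% = unlabeled Bim-BH3 peptide control; higher means more loss of mP so more displacement of Bim peptide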
Mcl-1 Bim block = disrupts Bim peptide binding to human Mcl-1; Q07820; Bead-based flow cytometry, Bim peptide-Mcl-1 binding; inhibition, % at 10 µM; hit rate 0.1% among 190,000; AID 1009; in the data active = inhibition above about 40%;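 also: 0% = no compound tracer wells and 100% = peptide blocker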
Mcl1-Bid inh = disrupts binding of human Mcl-1 to Bid peptide. Q07820. TR-FRET Mcl-1/Bid-Dy647 peptide binding, 1536-well. inhibition, % at 21.7 µM. hit rate 0.97% among 220,000;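 active = compounds that cut the binding signal by more than half at the single screening dose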;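 also: His-tagged Mcl-1 with europium anti-His antibody binding Bid BH3 peptide; 0% = Mcl-1 plus peptide wells and 100% = peptide-only wells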
Bcl-xL conf = counter-screen for MCL1 inhibitors: confirmation of human Bcl-xL inhibitors | shares compounds with MCL1 BIM primary | GST-Bcl-xL / FITC-Bim BH3 peptide FP binding | inhibition, % at 10.9 µM | hit rate 54% among 1,700 | AID 2166;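 active = inhibition above a cutoff equal to the mean inhibition of all tested compounds plus 3 SD, cut at about 30% in these data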;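 also: 0% = DMSO wells and 100% = unlabeled Bim BH3 control peptide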
Target sequence (Q07817 whole entry, looked up): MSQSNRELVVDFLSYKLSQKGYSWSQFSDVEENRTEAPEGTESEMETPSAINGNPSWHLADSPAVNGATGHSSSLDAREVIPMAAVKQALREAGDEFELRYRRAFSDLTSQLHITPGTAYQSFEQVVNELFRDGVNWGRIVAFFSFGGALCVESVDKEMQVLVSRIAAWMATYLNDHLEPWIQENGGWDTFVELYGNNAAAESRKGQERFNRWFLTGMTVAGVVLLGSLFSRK
MCL1 BIM confirm = confirmation of human MCL1 and BIM-BH3 interaction inhibitors; shares compounds with MCL1 BIM primary; GST-MCL1 / FITC-Bim-BH3 fluorescence polarization; inhibition, % at 10.9 µM; hit rate 61% among 1,700;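 active = inhibition above the average of all tested compounds plus 3 SD, cut at about 40% in these data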;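 also: 0% = DMSO wells and 100% = unlabeled Bim-BH3 control peptide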
* = called active by the depositor; i = inactive; nt = no result shown; + = active, no number. In the library only some 2.3% were active in any assay of this set; here they are far more common.

SMILES	Mcl1 Noxa PPI	T cell HTS	Pemphigus Ab inh	MCL1 BIM primary	Mcl-1 Bim block	Mcl1-Bid inh	Bcl-xL conf	MCL1 BIM confirm
O=C1CC(c2ccccc2)Oc2cc(O)cc(O)c21 (stereo not given)	8	434	97	2	nt	-59	nt	nt
CCCCn1c(N)c(Br)c(=O)[nH]c1=O	11	277	104	-2	nt	-19	nt	nt
Cc1c(Br)c(O)c(Br)c2sc(=O)oc12	51*	413	102	79*	nt	-11	20	49*
OC[C@@H]1CC[C@@H](Cc2ccc(-c3ccccc3)cc2)O1	nt	nt	99	nt	nt	nt	nt	nt
CN1C(=O)N(C)c2ccc(C=O)c3cccc1c23	22	186	98	73*	2	16	65*	94*
COc1cc(NC(=S)NC(=O)c2ccco2)ccc1NC(=O)C(C)C	-1	140	99	5	-3	-14	nt	nt
COc1ccc2[nH]c(C(=O)Nc3ncc(C)cc3Br)cc2c1	-5	522	nt	52*	nt	-8	4	1
O=C(CSc1nc(C2CC2)nc2ccccc12)N1c2ccccc2Sc2ccc(C(F)(F)F)cc21	-27	484	103	47*	-4	-22	11	14
CC1=C(c2ccccc2)C(O)(c2ccccc2)C(C)C1=O (stereo not given)	nt	nt	118	nt	nt	nt	nt	nt
Cc1cc2nc3ccc(N(C)C)cc3nc2cc1N	nt	476	nt	126*	nt	nt	128*	143*
CC(=O)Nc1ccc(S(=O)(=O)NC(C)C(=O)OCC(=O)Nc2ccc(F)cc2Cl)cc1 (stereo not given)	nt	nt	98	nt	nt	nt	nt	nt
O=[N+]([O-])c1c(NCCCO)cc(SCc2ccco2)c2nonc12	11	138	90	59*	-6	-82	14	12
COCC(=O)N(C)C[C@H]1Oc2cc(C#Cc3cccnc3)ccc2S(=O)(=O)N([C@H](C)CO)C[C@H]1C	nt	nt	103	nt	nt	nt	nt	nt
Cc1ccc(C=Nc2cccnc2N)cc1	16	545	96	70*	3	-11	11	13
CCCOc1ccc(/C=C2\SC(N)=NC2=O)cc1OC	nt	254	97	0	nt	nt	nt	nt
O=c1oc2c3c4c(cc2s1)CCCN4CCC3	51*	398	nt	165*	3	-16	99*	120*
COc1ccc(N2CCN(C(=O)CN3C(=O)NC4(CCCCCC4)C3=O)CC2)cc1	nt	215	111	-2	nt	nt	nt	nt
COc1cc2c(C)nc3c(c(C)nn3-c3ccccc3)c2cc1OC	0	188	98	-3	0	-7	nt	nt
C(=Nc1cccc2c(N=Cc3ccco3)cccc12)c1ccco1	58*	384	95	76*	4	-15	25	22
Cc1ccc(CNS(=O)(=O)c2ccc(CN3C(=O)c4cccnc4C3=O)cc2)o1	nt	417	105	5	nt	nt	nt	nt
OC1CNc2c(ccc3ccccc23)C1 (stereo not given)	nt	nt	89	nt	nt	nt	nt	nt
CSc1nnc(N2C(=O)C(O)=C(C(=O)c3ccco3)C2c2ccccc2F)s1 (stereo not given)	nt	204	105	80*	nt	nt	25	25
N#CC1=C(N)C(C#N)(C#N)[C@H](c2c(F)cccc2F)[C@H]2CC3(CC=C12)OCCO3	-4	267	102	62*	1	-17	35*	34
CC1(C)Oc2ccc(C(=O)NC3CCCC3)cc2N(CC(=O)NC2CCCCC2)C1=O	3	232	96	54*	-1	0	25	34
NS(=O)(=O)c1cccc(NC(=O)CN2CCc3ccccc32)c1	21	188	nt	77*	2	-33	6	0
SMILES	Mcl1 Noxa PPI	T cell HTS	Pemphigus Ab inh	MCL1 BIM primary	Mcl-1 Bim block	Mcl1-Bid inh	Bcl-xL conf	MCL1 BIM confirm
COc1ccc(NC(=O)c2cc(-c3ccco3)nc3ccccc23)cc1S(=O)(=O)N1CCOCC1	101*	705	86	42*	nt	-25	38*	37
COc1cccc(/C=N/n2c(SC)nnc2-c2ccccc2)c1OC	-2	231	106	-1	-2	-18	nt	nt
CCCC1OC23CCCCC2C(C#N)(C(=N)O3)C1(C#N)C#N (stereo not given)	6	i	99	56*	-1	-13	17	16
O=C(NCc1ccco1)c1c2c(nc3ccccc13)CCC2	102*	105	104	58*	-3	-41	30	68*
O=c1[nH]c(-[n+]2ccc3ccccc3c2)c(/C=N/N=C(\[O-])c2ccccc2)s1	nt	278	631	99*	nt	nt	22	34
CCC(C)c1ccc(NC(=O)C2=CC=CN3CCS(=O)(=O)N=C23)cc1 (stereo not given)	nt	783	100	-5	nt	nt	nt	nt
CCC(=O)Nc1ccc(C(=O)COC(=O)c2nc3nccc(C)n3n2)cc1	nt	448	nt	54*	nt	nt	1	52*
CCN(CC)c1ccc2cc(NC(=O)CCC(=O)O)c(=O)oc2c1	1	337	120	113*	0	-28	106*	118*
CCOC(=O)c1nn(-c2ccc(F)cc2)c(=O)cc1OCC(=O)Nc1ccc(F)c(F)c1	nt	345	106	9	nt	nt	nt	nt
CN1C(=O)c2ccccc2NC(=O)[C@]12O[C@@H]2c1cccc(O)c1	16	259	101	65*	nt	-96	56*	69*
COc1cccc(NC(=O)CSc2nnc(-c3ccco3)c(-c3ccco3)n2)c1	nt	184	nt	49*	nt	nt	35*	64*
COc1cc(NC(=O)C/C(C)=N/NC(=O)Cc2ccc(Cl)cc2)c(OC)cc1Cl	11	197	111	8	0	-26	nt	nt
CC1(C)CNc2cc(N)ccc2S1	20	255	94	66*	1	-66	32*	43*
c1ccc(-c2nnnn2-c2ccccc2)cc1	nt	313	108	nt	nt	nt	nt	nt
COc1ccc(S(=O)(=O)N2CCOCC2)cc1NC(=O)c1c(C)noc1C	nt	nt	98	nt	nt	nt	nt	nt
CCNc1cccc2c1C(=O)N(C)C2=O	0	393	103	+	1	2	167*	+
O=C(NN1C(=O)/C(=C/C=C/c2ccco2)SC1=S)c1ccncc1	99*	352	106	80*	nt	26	30*	45*
COC(=O)C1=COC(C)C2CN3CCc4c([nH]c5cc(OC)c(OC)cc45)C3CC12 (stereo not given)	-14	107	104	96*	nt	-112	94*	113*
Cc1cc(C)c(SSc2nnnn2-c2ccccc2)c(C)c1	nt	nt	106	nt	nt	nt	nt	nt
CCOC(=O)Nc1ccc(NCc2ccc(F)cc2)nc1N	nt	543	159	191*	nt	nt	36*	31
